# High-throughput results deposited in PubChem BioAssay by several laboratories.
# SKKanGAS inh: inhibitors of SKKanGAS S. pyogenes growth in kanamycin (SK-promoter or general growth effect); BacTiter-Glo, 6 h; inhibition, % at 7.5 µM; 1.3% of 300,000 active;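 active means mean replicate score, as percent of positive control median, at least 50; inconclusive means mean below 50 but one replicate at or above 50; inactive means mean and every replicate below 50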;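 further: strain carries kanamycin resistance gene driven by streptokinase promoter and grows in 40 µg/ml kanamycin; loss of luminescence reflects streptokinase promoter inhibition or plain growth inhibition; 0% = median of DMSO wells and 100% = positive control at its reference dose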
# CSC inhib: cancer stem cell inhibition | cancer stem cell-like cells viability, luminescence | inhibition, % at 7.5 µM | 1.1% of 300,000 active; in the data active means inhibition above about 75%; inconclusive means no clear call, values can overlap the other calls; tested in HMLE shEcad cells
# Mdm2-MdmX inh: disrupts the human Mdm2-MdmX interaction | SaOS-2 split-luciferase Mdm2/MdmX complementation, luminescence | inhibition, % at 8 µM | 3% of 330,000 active | AID 485346;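 active means inhibition of at least 50% at 8 µM in the primary screen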
# Target sequence (O15151 whole entry, looked up): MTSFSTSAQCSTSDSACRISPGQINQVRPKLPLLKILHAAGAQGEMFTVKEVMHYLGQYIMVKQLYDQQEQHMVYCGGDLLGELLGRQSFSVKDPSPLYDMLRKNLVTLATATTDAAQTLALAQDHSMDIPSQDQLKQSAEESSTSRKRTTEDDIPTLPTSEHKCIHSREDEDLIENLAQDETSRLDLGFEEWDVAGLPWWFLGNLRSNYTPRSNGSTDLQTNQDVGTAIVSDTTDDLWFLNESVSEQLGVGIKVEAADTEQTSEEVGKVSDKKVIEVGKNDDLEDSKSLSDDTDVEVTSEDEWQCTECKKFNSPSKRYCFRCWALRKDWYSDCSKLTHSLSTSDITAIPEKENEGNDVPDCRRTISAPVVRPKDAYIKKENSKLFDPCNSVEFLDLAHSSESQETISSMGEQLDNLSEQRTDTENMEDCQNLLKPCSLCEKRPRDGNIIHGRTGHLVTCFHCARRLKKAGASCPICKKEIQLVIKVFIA
# Target sequence (Q00987 whole entry, looked up): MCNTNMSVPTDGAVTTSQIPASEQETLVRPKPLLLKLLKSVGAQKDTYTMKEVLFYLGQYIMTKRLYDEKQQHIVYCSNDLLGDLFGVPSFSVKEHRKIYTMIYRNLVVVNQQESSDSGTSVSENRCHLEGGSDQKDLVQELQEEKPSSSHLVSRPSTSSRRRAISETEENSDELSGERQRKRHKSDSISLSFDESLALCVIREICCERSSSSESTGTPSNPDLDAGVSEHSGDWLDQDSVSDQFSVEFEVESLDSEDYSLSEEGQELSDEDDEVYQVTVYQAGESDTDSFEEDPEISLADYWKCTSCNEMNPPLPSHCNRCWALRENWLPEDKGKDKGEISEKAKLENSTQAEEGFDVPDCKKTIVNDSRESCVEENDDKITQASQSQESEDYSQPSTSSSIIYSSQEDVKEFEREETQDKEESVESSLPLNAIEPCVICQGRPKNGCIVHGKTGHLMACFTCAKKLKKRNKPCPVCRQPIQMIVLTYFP
# T cruzi repl: blocks replication of Trypanosoma cruzi. T. cruzi beta-gal in NIH3T3, luminescence, 90 h. inhibition, % (concentration not given with the values). 1.4% of 300,000 active;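 active means mean inhibition across valid replicates above about 55%, limit read from the data; inconclusive means mean below that limit but half or more replicates reach it; inactive means mean below it, under half of replicates reach it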;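 further: signal also drops with host cell toxicity which is not excluded here; 0% = plate median of DMSO wells and 100% = zero luminescence signal; higher percent means less beta-gal luminescence so fewer parasites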
#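 Material: NIH/3T3 host cells with β-galactosidase reporter T. cruzi; Input: 5,000 host fibroblasts per well; Medium: DMEM, 2% fetal bovine serum; Compound: 50 nL DMSO compound solution per well; Schedule: 3 h host attachment, then at least 90 h co-culture; Detection: luminescent β-galactosidase signal after 60 min lysis.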
# Calb FLC: affects C. albicans growth with fluconazole | C. albicans CaCi-2 (fluconazole-resistant clinical isolate) + fluconazole, Alamar Blue growth, 48 h | growth inhibition, % (test concentration not listed) | 0.57% of 300,000 active;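 active means growth inhibition above about 58% in most replicates, limit read from the data, passing the limit was not always enough; inconclusive means exactly half the replicates above a set limit; inactive means most replicates below a set limit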;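 further: all wells also contain fluconazole at 8 µg/ml as a sub-toxic cotreatment; 0% = median of DMSO wells and 100% = median of geldanamycin control wells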
# Beta apoptosis: blocks beta cell apoptosis; protection from apoptosis, % (test concentration not listed); INS-1E cytokine-induced death, ATP luminescence, 48 h; percent of positive-control rescue, neutral wells zero; 0.8% of 300,000 active; AID 435005;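 active means Every replicate reaches about 75%, or at least half do and their mean reaches it too, limit read from the data; inconclusive means At least half of replicates reach the limit but their mean does not; inactive means Under half of replicates reach the limit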;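 further: 0% = cytokine-treated negative control wells and 100% = positive control rescue; higher means more ATP so stronger rescue from cytokine killing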
# Mdm2 MdmX conf: confirmation of human Mdm2/MdmX interaction inhibitors | Mdm2-MdmX binding, luminescent assay | inhibition, % at 8 µM | shares compounds with Mdm2-MdmX inh | 55% of 10,000 active; in the data active means inhibition above about 40%
# FLuc counter: counter-screen for Mdm2/MdmX inhibitors: full-length luciferase; shares compounds with Mdm2-MdmX inh; SaOS-2 full-length luciferase counterscreen, luminescence; inhibition, % at 8 µM; 77% of 6,200 active; AID 504607;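 active means mean inhibition at 8 µM reaching about 37%, which flags the compound as non-specific, limit read from the data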;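 further: p53-null SaOS-2 cells with luciferase driven by a doxycycline-inducible promoter; compound on cells about two nights before reading with doxycycline added after day one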
# An asterisk follows results filed as active; u = inconclusive; x = not tested or not shown. In the library only some 5.7% were active in any assay of this set; here they are far more common.
SMILES,SKKanGAS inh,CSC inhib,Mdm2-MdmX inh,T cruzi repl,Calb FLC,Beta apoptosis,Mdm2 MdmX conf,FLuc counter
O=C(N[C@H]1C/C=C\C[C@@H](CC(=O)N(CCO)Cc2ccccc2)C(=O)NC[C@H](c2ccccc2)OC1=O)OCC1c2ccccc2-c2ccccc21,x,104*,58*,x,x,10,12,x
C=CCOc1c(Cl)cc(C(=S)N2CCCC2)cc1OCC,5,68,58*,6,-2,x,28,x
O=C(Nc1ncc(Cc2cc(Cl)ccc2Cl)s1)c1ccc([N+](=O)[O-])cc1,43,40,59*,57*,-2,27,33,x
COC(=O)c1sccc1NC(=O)c1c(F)c(F)c(F)c(F)c1F,-4,-6,75*,-14,-14,-2,21,x
COc1cccc(NC(=O)CSc2nnc(-c3cc(C)n(-c4ccccc4)c3C)o2)c1,24,65,82*,0,9,0,83*,59*
COc1ccc(-c2sc3cc4c(cc3c2-c2ccc(OCCN3CCCCC3)cc2)OCO4)cc1,x,x,70*,x,x,x,24,x
COc1cc(NC(=O)C(=O)NNC(=O)C2CCCCC2)c(OC)cc1Cl,7,6,28,-5,19,-2,x,x
CCn1nc(C)cc1-c1nnc(Sc2ncc([N+](=O)[O-])s2)n1C,51*,x,96*,61*,0,x,97*,51*
Cc1c(NC(=O)CN2C(=O)c3ccc([N+](=O)[O-])cc3C2=O)c(=O)n(-c2ccccc2)n1C,1,-3,3,3,7,-3,x,x
COc1cc2c(cc1NC(=O)CSc1nnc(Cc3cccs3)n1C)oc1ccccc12,-1,-9,21,21,-11,-13,x,x
O=[N+]([O-])c1ccc(O)c(/C=N\N=C2c3ccccc3-c3ccccc32)c1,9,18,93*,-39,-5,8,91*,46*
CCOC(=O)c1sc(Nc2nc(C)cc(C)n2)nc1C,17,50,57*,-5,0,33,60*,57*
CC(C)c1onc(C(=O)Nc2cccc(O)c2)c1[N+](=O)[O-],9,x,19,-10,6,-1,x,x
CCOc1ccc(NC(=NCc2ccc3c(c2)OCO3)SC2CC(=O)N(c3ccc(C(=O)O)cc3)C2=O)cc1 (stereo not given),33,-8,13,1,13,-5,x,x
O=C(Cn1c2ccccc2c(=O)c2cc([N+](=O)[O-])ccc21)Nc1ccccc1Cl,10,x,53*,29,-12,9,16,x
CCOC(=O)C1CCCN(C(=O)c2cc3c(OC)c(OC)c(OC)cc3[nH]2)C1 (stereo not given),-3,-6,24,-3,-2,-6,x,x
COc1ccc(-c2noc(CSc3nc4sc(C)c(C)c4c(=O)n3-c3ccccc3)n2)cc1OC,2,-8,50*,20,0,1,32,x
O=C(CSc1nc2ccccc2n1-c1ccccc1)Nc1ncc(Cl)cc1Cl,7,46,88*,-7,22,0,81*,22
Cc1c(S(=O)(=O)N2CCN(c3ccccc3)CC2)c(=O)n(C)c(=O)n1C,-16,-9,-18,-10,-7,-7,x,x
COc1ccc(-c2oc3ccccc3c(=O)c2OC(C)=O)cc1,16,27,73*,23,45,3,83*,51*
Cc1ccc(C(=O)Nc2ccnc(-c3cccnc3)n2)cc1,-3,3,28,1,57,-7,x,x
Cc1ccccc1C1CCCN(Cc2nc(CC3CC3)no2)C1 (stereo not given),14,-1,-18,x,-14,-8,x,x
COc1ccccc1NC(=O)COc1ccc2ccccc2c1,36,-3,-9,5,7,x,x,x
Cc1cccc(C(=O)Nc2nc(C)c(C(=O)Nc3ccc4c(c3)CCC4)s2)c1,42,x,58*,-11,-6,x,43*,53*
COC(=O)CCC(=O)N(C)CC1CCCN(CCc2cccc(C(F)(F)F)c2)C1 (stereo not given),-2,0,-3,43,-1,-7,x,x
SMILES,SKKanGAS inh,CSC inhib,Mdm2-MdmX inh,T cruzi repl,Calb FLC,Beta apoptosis,Mdm2 MdmX conf,FLuc counter
CCc1nnc(NC(=O)c2nc(S(=O)(=O)Cc3ccc(C)cc3)ncc2Cl)s1,6,x,95*,-1,0,x,80*,52*
O=C(Nc1nnc(-c2ccncc2)o1)c1ccccc1,-7,12,8,-19,3,3,x,x
COc1cccc(/C=N/NC(=O)CNC(=O)COc2cccc(C)c2)c1O,10,60,54*,14,-25,35,47*,45*
O=C(C[n+]1cc(-c2ccc(Cl)cc2)n2c1CCCCC2)c1ccccc1,1,4,-10,21,37,4,x,x
O=C(c1cc(-c2ccc(Br)cc2)nc2ccccc12)N1CCN(c2ccccc2O)CC1,59*,x,56*,29,0,-2,30,x
N#C/C(=C\c1cn(Cc2ccccc2)c2ccccc12)C(=O)NCc1ccco1,-5,32,4,-5,10,-14,x,x
CC(C)(C)n1nc(-c2ccc(F)cc2)c2c(N)ncnc21,-12,6,59*,57*,64,-29,55*,50*
Cn1c2ccccc2c(=O)c2c(=O)n(-c3ccccc3)c(-c3ccc(C(C)(C)C)cc3)nc21,23,-18,89*,36,18,8,79*,55*
COc1ccc(-c2c3c(nc4sc(C(=O)Nc5cc(C)on5)c(N)c24)CCC3)cc1,12,-2,18,5,u,-2,x,x
COc1ccc2c(c1)[nH]c(=O)c1sc3ccccc3c12,26,-4,60*,11,6,22,19,x
Cc1ccc(NC(=O)CSc2ccc(-c3ccccn3)nn2)cc1F,3,-4,53*,27,-7,6,46*,47*
CCOc1ccc(C(=O)NCC(=O)N2CC=C(c3ccccc3)CC2)cc1OCC,6,x,14,6,0,0,x,x
CCCOc1ccc(C(=O)Nc2ccc(S(=O)(=O)Nc3cc(C)nc(C)n3)cc2)cc1,-5,0,-12,17,5,0,x,x
CCN(CC)CCNC(=O)c1cc2c(s1)-c1ccccc1SC2,-9,51,64*,55*,-1,41,48*,79*
Cc1ccc(Cc2nnc3n(-c4ccccc4)nc(C(=O)c4ccccc4)n3c2=O)cc1,31,14,53*,23,-10,x,58*,53*
